ROMK primary – modulators of human ROMK potassium channel | P48048 | AID 1918 | actives 2% (n = 130,000) | Tet-inducible ROMK, thallium flux fluorescence; actives lie on both sides | B-score at 10 µM;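 active = signal ratio slope over the read window, or its plate-corrected B-score, at least 3 SD from the plate mean, either direction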;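 also: B-score of the F/F0 ratio slope over 7 to 12 s after thallium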
Target sequence (P48048 whole entry, looked up): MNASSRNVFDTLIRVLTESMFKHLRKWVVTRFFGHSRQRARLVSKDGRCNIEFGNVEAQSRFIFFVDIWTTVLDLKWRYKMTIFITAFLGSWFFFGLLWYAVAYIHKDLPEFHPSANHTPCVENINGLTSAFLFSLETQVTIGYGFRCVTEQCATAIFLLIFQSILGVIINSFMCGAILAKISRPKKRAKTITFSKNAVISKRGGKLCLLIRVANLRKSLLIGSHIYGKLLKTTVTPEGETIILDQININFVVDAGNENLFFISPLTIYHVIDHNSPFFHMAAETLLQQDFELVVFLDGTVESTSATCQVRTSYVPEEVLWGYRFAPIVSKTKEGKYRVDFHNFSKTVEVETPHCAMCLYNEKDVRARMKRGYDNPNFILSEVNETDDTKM
Rad51 HR inh – Rad51 (human) homologous recombination inhibition; Q06609; hRad51 DNA strand exchange, fluorescence dequenching; inhibition, % at 10 µM; actives 0.085% (n = 200,000); AID 1385;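 active = inhibition above 40% at the single screening dose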
Target sequence (Q06609 whole entry, looked up): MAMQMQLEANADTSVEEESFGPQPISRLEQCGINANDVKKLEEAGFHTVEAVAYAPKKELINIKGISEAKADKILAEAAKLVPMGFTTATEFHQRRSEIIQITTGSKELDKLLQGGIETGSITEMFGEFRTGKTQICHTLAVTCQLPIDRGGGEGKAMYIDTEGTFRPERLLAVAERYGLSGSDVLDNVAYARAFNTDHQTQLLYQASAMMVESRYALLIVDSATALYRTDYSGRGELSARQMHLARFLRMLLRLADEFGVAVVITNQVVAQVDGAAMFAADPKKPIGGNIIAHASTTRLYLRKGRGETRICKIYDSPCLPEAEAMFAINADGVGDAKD
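Test system: preformed human Rad51 ssDNA filaments; also added: Donor/quencher-labelled 47-bp dsDNA substrate; doses: 10 µM final, single point; times: 37 °C 15-min filament assembly, 30-min compound preincubation, 15-min exchange; detection: FRET fluorescence dequenching, excitation 485 nm, emission 520 nm; read-out basis: Fluorescence-based percent inhibition, control- and blank-normalised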
KCC2 mod – KCC2 (human) Cl- transport modulation; KCC2 cells, thallium flux FluoZin-2 fluorescence; AID 1456; actives 2.2% (n = 190,000); B-score of Tl+ flux slope (higher = more flux/activation; lower = inhibition) at 10 µM;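 active = thallium flux slope and its plate-corrected score both differing from the plate sample mean at a set confidence after two filtering rounds, in either direction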;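 also: slope of fluorescence scaled to starting intensity during 10 to 20 s after thallium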
PKD1 inh – blocks activity of human protein kinase D1; Q15139; inhibition, % (no concentration beside the values); actives 0.056% (n = 200,000); AID 797; PKD1 kinase fluorescence polarization assay; in the data active = inhibition above about 50%
KCC2 secondary – KCC2 (human) modulation, secondary assay; shares compounds with KCC2 mod; actives 15% (n = 3,700); HEK293-KCC2, thallium flux, FluoZin2 fluorescence; stronger effect = higher value; normalised thallium flux (F/F0 slope) at 10 µM;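 active = thallium flux slope above the same plate's solvent-only control mean plus 3 SD; inconclusive = the two replicate wells disagree; inactive = no significant difference from solvent-only control wells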
KCC2 bumet counter – thallium flux persisting under bumetanide in KCC2 cells, counter-screen secondary assay | shares compounds with KCC2 mod | HEK293-KCC2 + bumetanide/ouabain, thallium flux FluoZin2; stronger effect = higher value | normalized thallium flux at 10 µM | actives 49% (n = 3,700) | AID 1714;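 active = thallium entry rate above the same plate's blocked-transporter control wells by more than 3 SD; inconclusive = the two repeat wells disagree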;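 also: raw slope of fluorescence over initial fluorescence between 10 and 20 s after thallium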
KCC2 sec2 – KCC2 (human) modulation, second secondary assay | shares compounds with KCC2 mod | HEK293-KCC2, thallium flux FluoZin2 fluorescence; actives lie on both sides; F/F0 rise rate, 10–20 s post-thallium | normalized thallium flux at 10 µM | actives 23% (n = 3,700);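 active = thallium flux slope more than 3 SD above or below the plate's solvent-only control mean, mostly below; inconclusive = the two repeat wells disagreed; inactive = no significant shift from solvent-only controls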
HEK counter1 – counter-screen for KCC2 modulators: effect in parental HEK293 cells | thallium flux rate (normalised fluorescence) at 10 µM | shares compounds with KCC2 mod | actives 46% (n = 3,700) | thallium flux FluoZin2, ouabain; baseline-ratio fluorescence slope, 10–20 s after thallium;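 active = thallium flux rate significantly above the same plate's solvent-only control wells, beyond their mean plus 3 SD; inconclusive = the two replicate wells gave conflicting results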
KCC2 ouabain – confirmation of human KCC2 modulators with ouabain; raw Tl+ flux slope (below DMSO = inhibition, above = activation) at 10 µM; shares compounds with KCC2 mod; actives 48% (n = 3,700); HEK293-KCC2, thallium flux FluoZin2 fluorescence; bidirectional: low = inhibitor, high = activator;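 active = thallium flux slope beyond 3 SD from same-plate DMSO control mean in most replicates, usually higher, sometimes lower; inconclusive = repeat tests gave conflicting results; inactive = no significant difference from controls in most replicates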;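 also: slope of initial-normalized fluorescence between seconds 10 and 20 after thallium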
HEK counter2 – counter-screen for KCC2 modulators: effect in parental HEK293 cells | AID 1718 | shares compounds with KCC2 mod | thallium flux FluoZin-2 fluorescence slope | thallium flux slope at 10 µM | actives 33% (n = 3,700);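 active = thallium flux slope above the same plate's solvent-control mean plus 3 SD in both duplicate wells; inconclusive = duplicate wells that disagreed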;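 also: run without ouabain in cells lacking the KCC2 cotransporter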
Of the large screens only hits and unclear results are named; the others gave an inactive call (follow-up assays come after a bar, where shown). Shown are actives, neighbours in structure and some others; about 3% of the full set was active somewhere.

C/C(=N\NC(=O)c1csc(C)c1C)c1ccco1	none
O=C(c1ccccc1)C1CCN(CC(=O)N2CCN(c3ccccc3)CC2)CC1	none
CC(C)Cn1c(N)c(C(=O)CSc2ncnc3sc4c(c23)CCCC4)c(=O)n(C)c1=O	KCC2 mod 7.9 | KCC2 secondary inactive | KCC2 bumet counter 0.014 | KCC2 sec2 inactive | HEK counter1 0.014 | KCC2 ouabain 0.021 | HEK counter2 0.014
CC1Cc2ccccc2N1C(=O)CSc1nnnn1Cc1ccccc1 (stereo not drawn)	KCC2 mod -3.6 | KCC2 secondary inactive | KCC2 bumet counter inactive | KCC2 sec2 0.023 | HEK counter1 inactive | KCC2 ouabain 0.015 | HEK counter2 inactive
S=c1[nH]nc(-c2ccncc2)n1/N=C/c1ccccc1	none (no result: ROMK primary)
CCOC(=O)c1c(-c2ccc(OC)cc2)csc1/N=C/C1=C(O)CCCC1=O	none (no result: Rad51 HR inh)
CCc1cc2cc(C)cc(C)c2[nH]c1=S	KCC2 mod 124 | KCC2 secondary inactive | KCC2 bumet counter 0.024 | KCC2 sec2 0.11 | HEK counter1 0.11 | KCC2 ouabain 0.086 | HEK counter2 0.11
COc1cc(OC)nc(NC(=O)COC(=O)c2cccc(Cl)c2)n1	none
Nc1ccc(C(=O)Nc2nc3ccccc3s2)cc1	KCC2 mod -3.6 (no result: ROMK primary) | KCC2 secondary inactive | KCC2 bumet counter inactive | KCC2 sec2 inactive | HEK counter1 inactive | KCC2 ouabain inactive | HEK counter2 inactive
CC(C)NC(=O)NC(=O)COC(=O)Cc1c(F)cccc1Cl	none
Fc1ccc(NC(=S)NNc2ncc(C(F)(F)F)cc2Cl)c(F)c1	KCC2 mod 52.6 (no result: ROMK primary) | KCC2 secondary inactive | KCC2 bumet counter 0.0382 | KCC2 sec2 inconclusive | HEK counter1 0.0321 | KCC2 ouabain 0.0353 | HEK counter2 0.0222
CSc1sc(C(=O)O)c2c1C(=O)CCC2	KCC2 mod -4.04 | KCC2 secondary inactive | KCC2 bumet counter inconclusive | KCC2 sec2 inactive | HEK counter1 inactive | KCC2 ouabain inactive | HEK counter2 inactive
COc1ccc(-c2nnc(NC(=O)c3ccccc3C)o2)cc1	KCC2 mod 4.5 (no result: ROMK primary, PKD1 inh) | KCC2 secondary 0.015 | KCC2 bumet counter 0.024 | KCC2 sec2 inactive | HEK counter1 0.013 | KCC2 ouabain inactive | HEK counter2 inconclusive
COc1ccc(Cl)cc1NC(=O)COC(C)=O	none
Cc1ccn(CCC(=O)N2CCCC(CCC(=O)N3CCN(c4ccccn4)CC3)C2)n1 (stereo not drawn)	none
CC(C)(C)C(=O)COC(=O)c1cc(-c2cccnc2)nc2ccccc12	none
COC(=O)c1ccc(NC(=O)c2ccccc2-c2ccccc2C(=O)O)cc1	none
CC(/C=C/c1ccco1)=N\NC(=O)c1cc(Cl)ccc1O	KCC2 mod 13.1 | KCC2 secondary 0.0156 | KCC2 bumet counter 0.0259 | KCC2 sec2 inactive | HEK counter1 inconclusive | KCC2 ouabain 0.0324 | HEK counter2 inactive
O=C(NC(=S)Nc1cc(C(F)(F)F)ccc1Cl)c1ccccc1	none (no result: ROMK primary)
C/C(=N/NC(=O)c1cccs1)c1ccco1	KCC2 mod 4.7 (no result: ROMK primary) | KCC2 secondary inactive | KCC2 bumet counter 0.015 | KCC2 sec2 inactive | HEK counter1 inconclusive | KCC2 ouabain inconclusive | HEK counter2 0.011
CN(Cc1cccnc1)C(=O)CNC(=O)c1ccc(Cl)cc1Cl	none
O=C(Nc1ccccc1)c1ccc(Br)o1	none
O=C(Nc1nnc(C2CC2)o1)c1ccc(S(=O)(=O)N2CCCc3ccccc32)cc1	KCC2 mod 4.4 (no result: ROMK primary, Rad51 HR inh) | KCC2 secondary 0.012 | KCC2 bumet counter 0.025 | KCC2 sec2 inactive | HEK counter1 0.012 | KCC2 ouabain inconclusive | HEK counter2 inactive
O=c1cc(CSc2nnc(Nc3ccccc3)s2)nc2sccn12	none
Cc1ccccc1-n1c(C)nnc1SCC(=O)N1CCc2ccccc2C1	none (no result: ROMK primary)
CCN(CC(=O)NC(C)(C)C)C(=O)COc1c(Cl)cc(Cl)c2ccc(C)nc12	KCC2 mod 88 (no result: ROMK primary, PKD1 inh) | KCC2 secondary 0.02 | KCC2 bumet counter 0.11 | KCC2 sec2 inactive | HEK counter1 inconclusive | KCC2 ouabain 0.09 | HEK counter2 inconclusive
CC(C)(C)NC(=O)COC(=O)c1ccc(Cl)c(S(N)(=O)=O)c1	none
CC1=CN2C(=N)/C(=C/c3ccc(Sc4ccc(Cl)cc4)o3)C(=O)N=C2S1	KCC2 mod 9.2 (no result: ROMK primary) | KCC2 secondary inactive | KCC2 bumet counter 0.014 | KCC2 sec2 inactive | HEK counter1 0.013 | KCC2 ouabain inactive | HEK counter2 inactive
CC(C)CNC(=S)NC(=O)c1csc([N+](=O)[O-])c1	KCC2 mod 31 (no result: ROMK primary, PKD1 inh) | KCC2 secondary inconclusive | KCC2 bumet counter 0.069 | KCC2 sec2 inactive | HEK counter1 0.021 | KCC2 ouabain 0.036 | HEK counter2 0.015
COc1ccc(Cn2nnnc2C(c2ccc3ncccc3c2)N2CCN(C3CCCCC3)CC2)cc1 (stereo not drawn)	none
NS(=O)(=O)c1ccc(CCn2c(=S)[nH]c3ccc(F)cc3c2=O)cc1	KCC2 mod 3.1 | KCC2 secondary inconclusive | KCC2 bumet counter inactive | KCC2 sec2 inactive | HEK counter1 0.0093 | KCC2 ouabain inactive | HEK counter2 0.011
O=C(CSc1nc2cc(C(F)(F)F)ccc2n1Cc1ccccc1)NC1CCS(=O)(=O)C1 (stereo not drawn)	KCC2 mod 5.2 | KCC2 secondary inactive | KCC2 bumet counter 0.0077 | KCC2 sec2 inactive | HEK counter1 0.011 | KCC2 ouabain inactive | HEK counter2 inconclusive
S=c1[nH]cnc2scc(-c3ccc(Cl)cc3)c12	KCC2 mod 181 (no result: ROMK primary, PKD1 inh) | KCC2 secondary 0.063 | KCC2 bumet counter 0.17 | KCC2 sec2 0.058 | HEK counter1 inconclusive | KCC2 ouabain 0.12 | HEK counter2 0.062
CN(C)CC/C=C1/c2cc(F)ccc2CSc2ccc(F)cc21	none
CCOC(=O)c1[nH]c(C)c(C(=O)OCC(=O)Nc2sc3c(c2C#N)CCCCC3)c1C	none

Assay outcomes deposited in PubChem by several laboratories.
